Experiments:
[1] = Octanol-water partition coefficient, logP of the compound; assay type: physicochemical
[2] = Cytotoxicity against human BT-16 cells assessed as reduction in cell viability incubated for 72 hrs by PrestoBlue reagent based cell viability assay; assay type: functional; conditions: BT-16, 72 h
Procedure, shortened: (§1)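 Viability screen run in triplicate. IC50 is the compound dose giving 50% inhibition of cell viability, taken as cytotoxicity.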

[3] = Cytotoxicity against human HFF-1 cells assessed as reduction in cell viability incubated for 72 hrs by PrestoBlue reagent based cell viability assay; assay type: toxicity; procedure, shortened: as §1
[4] = Cytotoxicity against human BT-12 cells assessed as reduction in cell viability incubated for 72 hrs by PrestoBlue reagent based cell viability assay; assay type: functional; conditions: BT-12, 72 h; procedure, shortened: as §1
[5] = Antiproliferative activity against human BT-12 cells assessed as cell growth inhibition incubated for 72 hrs by MTT assay; assay type: functional, cell-based; conditions: BT-12, 72 h
Procedure, shortened: (§2)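 Proliferation screen run in triplicate. IC50 is the compound dose giving 50% inhibition of cell proliferation.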

[6] = Antiproliferative activity against human HFF-1 cells assessed as cell growth inhibition incubated for 72 hrs by MTT assay; assay type: toxicity, cell-based; procedure, shortened: as §2
KNS-42 [7] = assay: Antiproliferative activity against human KNS-42 cells assessed as cell growth inhibition incubated for 72 hrs by MTT assay; assay type: functional, cell-based; conditions: KNS-42, 72 h; procedure, shortened: as §2
Daoy [8] = assay: Cytotoxicity against human Daoy cells assessed as reduction in cell viability incubated for 72 hrs by PrestoBlue reagent based cell viability assay; assay type: functional; procedure, shortened: as §1
Daoy [9] = assay: Antiproliferative activity against human Daoy cells assessed as cell growth inhibition incubated for 72 hrs by MTT assay; assay type: functional, cell-based; procedure, shortened: as §2
KNS-42 [10] = assay: Cytotoxicity against human KNS-42 cells assessed as reduction in cell viability incubated for 72 hrs by PrestoBlue reagent based cell viability assay; assay type: functional; conditions: KNS-42, 72 h; procedure, shortened: as §1
[11] = Antiproliferative activity against human BT-16 cells assessed as cell growth inhibition incubated for 72 hrs by MTT assay; assay type: functional, cell-based; conditions: BT-16, 72 h; procedure, shortened: as §2
Cannabinoid receptor 2 [12] = biological target: T1, Cannabinoid receptor 2 (Homo sapiens, UniProt P34972); assay: Agonist activity at human CB2R expressed in mouse AtT20 cells at 10 uM by FLIPR membrane potential assay; assay type: functional, cell-based
Procedure, shortened: (§3)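 Agonist mode: AtT-20 cells stably transfected with human CB1R or human CB2R; membrane potential responses recorded.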

Cannabinoid receptor 2 [13] = biological target: T1, Cannabinoid receptor 2; assay: Antagonist activity at human CB2R expressed in mouse AtT20 cells at 10 uM by FLIPR membrane potential assay; assay type: functional, cell-based
Procedure, shortened: (§4)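 AtT-20 cells stably carrying human CB1R or human CB2R were pre-incubated with compound or vehicle for 60 minutes. 500 nM CP 55940 was then added and membrane potential responses were recorded. IC50 is for inhibition of the agonist response.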

Cannabinoid receptor 1 [14] = biological target: T2, Cannabinoid receptor 1 (Homo sapiens, UniProt P21554); assay: Antagonist activity at human CB1R expressed in mouse AtT20 cells at 10 uM by FLIPR membrane potential assay; assay type: functional, cell-based; procedure, shortened: as §4
Cannabinoid receptor 1 [15] = biological target: T2, Cannabinoid receptor 1; assay: Agonist activity at human CB1R expressed in mouse AtT20 cells at 10 uM by FLIPR membrane potential assay; assay type: functional, cell-based; procedure, shortened: as §3
Cannabinoid receptor 1 [16] = biological target: T2, Cannabinoid receptor 1; assay: Antagonist activity at human CB1R expressed in mouse AtT20 cells by FLIPR membrane potential assay; assay type: functional, cell-based; procedure, shortened: as §4

T1 sequence (P34972 whole entry): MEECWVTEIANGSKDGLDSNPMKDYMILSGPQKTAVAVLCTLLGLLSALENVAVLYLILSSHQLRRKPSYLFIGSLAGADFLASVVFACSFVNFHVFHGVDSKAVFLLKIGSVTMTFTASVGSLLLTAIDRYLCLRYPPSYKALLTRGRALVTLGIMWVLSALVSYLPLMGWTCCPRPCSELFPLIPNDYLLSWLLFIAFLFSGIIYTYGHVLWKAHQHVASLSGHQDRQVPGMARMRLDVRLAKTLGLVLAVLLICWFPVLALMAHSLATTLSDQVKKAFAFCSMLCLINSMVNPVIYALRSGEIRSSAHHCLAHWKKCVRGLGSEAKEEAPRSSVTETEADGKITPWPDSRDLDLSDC
T2 sequence (P21554 whole entry): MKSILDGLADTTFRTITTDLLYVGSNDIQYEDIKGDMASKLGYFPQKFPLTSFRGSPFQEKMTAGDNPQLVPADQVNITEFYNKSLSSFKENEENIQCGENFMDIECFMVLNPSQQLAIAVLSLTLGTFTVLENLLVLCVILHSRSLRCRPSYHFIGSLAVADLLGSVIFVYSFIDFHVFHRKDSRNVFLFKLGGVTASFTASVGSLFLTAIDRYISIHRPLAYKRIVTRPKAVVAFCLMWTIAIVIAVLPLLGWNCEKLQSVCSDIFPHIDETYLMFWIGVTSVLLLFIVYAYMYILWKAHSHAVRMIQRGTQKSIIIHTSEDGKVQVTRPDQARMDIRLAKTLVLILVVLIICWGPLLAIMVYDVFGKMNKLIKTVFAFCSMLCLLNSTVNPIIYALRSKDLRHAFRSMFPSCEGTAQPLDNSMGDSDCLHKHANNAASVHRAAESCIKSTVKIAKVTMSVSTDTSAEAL

`Cc1c(C(=O)c2cccc3ccccc23)c2cccc3c2n1[C@@H](CN1CCOCC1)CO3` showed a logP [1] of 4.13, an IC50 [2] of 4.74 µM and an IC50 at 72 h [3] of 0.023 µM. For the same compound, the IC50 [4] was 8.6 µM, the IC50 [5] was 9.32 µM and the IC50 at 72 h [6] was 1.82 µM. The IC50 (KNS-42 [7]) was 8.07 µM, the IC50 (Daoy [8]) was > 10 µM and the IC50 (Daoy [9]) was 6.09 µM. It also gave an IC50 (KNS-42 [10]) of 8.02 µM and an IC50 [11] of 4.57 µM.
With `O=C(NC12CC3CC(CC(C3)C1)C2)c1cc(=O)c2c(Cl)cc(Cl)cc2[nH]1` the IC50 (KNS-42 [7]) was > 10 µM and the IC50 (KNS-42 [10]) was > 10 µM.
With `O=C(NC12CC3CC(CC(C3)C1)C2)c1nc2ccccc2[nH]1` the IC50 (KNS-42 [7]) was > 10 µM and the IC50 (KNS-42 [10]) was > 10 µM.
In the case of `O=C(NC12CC3CC(CC(C3)C1)C2)c1ccc(NC(=O)c2cc3c(F)cc(F)cc3[nH]2)cc1`, the IC50 (KNS-42 [7]) is reported as > 10 µM and the IC50 (KNS-42 [10]) is reported as > 10 µM.
In the case of `O=C(Nc1nc2ccccc2[nH]1)C12CC3CC(CC(C3)C1)C2`, the IC50 (KNS-42 [7]) is reported as > 10 µM and the IC50 (KNS-42 [10]) is reported as > 10 µM.
In the case of `O=C(NC12CC3CC(CC(C3)C1)C2)c1c[nH]c2c(Cl)c(Cl)ccc2c1=O`, the IC50 (KNS-42 [7]) is reported as 8.05 µM and the IC50 (KNS-42 [10]) is reported as > 10 µM.
With `O=C(NC12CC3CC(CC(C3)C1)C2)c1c[nH]c2cc(Br)ccc2c1=O` the IC50 (KNS-42 [7]) was > 10 µM and the IC50 (KNS-42 [10]) was > 10 µM.
In the case of `O=C(NC12CC3CC(CC(C3)C1)C2)c1cc2ccccc2n1CCCCO`, the IC50 (KNS-42 [7]) is reported as > 10 µM and the IC50 (KNS-42 [10]) is reported as 4.75 µM.
In the case of `O=C(CNC(=O)c1cc2c(F)cc(F)cc2[nH]1)NC12CC3CC(CC(C3)C1)C2`, the IC50 (KNS-42 [7]) is reported as > 10 µM and the IC50 (KNS-42 [10]) is reported as > 10 µM.
For `Cc1cccc(CNC(=O)c2cc3c(F)cc(F)cc3[nH]2)c1`, the IC50 (KNS-42 [7]) was > 10 µM and the IC50 (KNS-42 [10]) was > 10 µM.
Compound `O=C(NCc1ccc(F)cc1)c1cc2c(F)cc(F)cc2[nH]1` has a logP [1] of 3.23, an IC50 [2] of 5.5 µM and an IC50 at 72 h [3] of 281 µM. It also gave an IC50 [4] of 9.23 µM, an IC50 [5] of 8.87 µM and an IC50 at 72 h [6] of 40 µM. For the same compound, the Activity (Cannabinoid receptor 2 [12]) was < 50%, the inhibition (Cannabinoid receptor 2 [13]) was < 50% and the IC50 (KNS-42 [7]) was 4.34 µM. The IC50 (Daoy [8]) was 4.1 µM, the IC50 (Daoy [9]) was > 10 µM and the IC50 (KNS-42 [10]) was 3.41 µM. For the same compound, the inhibition (Cannabinoid receptor 1 [14]) was < 50%, the Activity (Cannabinoid receptor 1 [15]) was < 50% and the IC50 [11] was 9.79 µM.
`O=C(NCCc1ccc2c(c1)OCO2)c1cc2c(F)cc(F)cc2[nH]1` gave an IC50 (Cannabinoid receptor 1 [16]) of 0.373 µM, a logP [1] of 3.02 and an IC50 [2] of 2.72 µM. The IC50 at 72 h [3] was 81 µM, the IC50 [4] was 6.08 µM and the IC50 [5] was 4.1 µM. The IC50 at 72 h [6] was 6.98 µM, the Activity (Cannabinoid receptor 2 [12]) was < 50% and the inhibition (Cannabinoid receptor 2 [13]) was < 50%. It also gave an IC50 (KNS-42 [7]) of 2.88 µM, an IC50 (Daoy [8]) of 3.65 µM and an IC50 (Daoy [9]) of 9.91 µM. The IC50 (KNS-42 [10]) was 2.34 µM, the Activity (Cannabinoid receptor 1 [15]) was < 50% and the IC50 [11] was 7.53 µM.
`O=C(Nc1nc2ccccc2[nH]1)c1cc2c(F)cc(F)cc2[nH]1` gave a logP [1] of 2.69, an IC50 [2] of 1.37 µM and an IC50 at 72 h [3] of 115 µM. For the same compound, the IC50 [4] was 7.65 µM, the IC50 [5] was 1.79 µM and the IC50 at 72 h [6] was 3.03 µM. For the same compound, the Activity (Cannabinoid receptor 2 [12]) was < 50%, the inhibition (Cannabinoid receptor 2 [13]) was < 50% and the IC50 (KNS-42 [7]) was 4.03 µM. For the same compound, the IC50 (Daoy [8]) was 1.02 µM, the IC50 (Daoy [9]) was 2.31 µM and the IC50 (KNS-42 [10]) was 4.49 µM. The inhibition (Cannabinoid receptor 1 [14]) was < 50%, the Activity (Cannabinoid receptor 1 [15]) was < 50% and the IC50 [11] was 5.41 µM.
In the case of `CCCC(C)(C)c1ccc2c(c1)OC(C)(C)[C@@H]1CC=C(C)C[C@@H]21`, the IC50 (KNS-42 [7]) is reported as > 10 µM and the IC50 (KNS-42 [10]) is reported as > 10 µM.

Source: ChEMBL document CHEMBL5107937, “Synthesis and antitumour evaluation of indole-2-carboxamides against paediatric brain cancer cells” (RSC Med Chem, 2021)
